Source: ChEMBL document CHEMBL1671680, “Pradimicin S, a highly soluble nonpeptidic small-size carbohydrate-binding antibiotic, is an anti-HIV drug lead for both microbicidal and systemic use” (Antimicrob Agents Chemother, 2010)
Active and inactive are the calls of the source. The calls are words filed in the database; no cut-off is given here.

Experiments:
[1] = Cytotoxicity against human Caco2 cells after 3 to 4 days; type: cell-based; settings: Caco-2 cells
Procedure, shortened: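 Cells seeded at 20,000–75,000 per well with compound dilutions, incubated 3–4 days at 37°C, and counted on a Coulter particle counter; CC50 is the concentration inhibiting proliferation by 50%.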

[2] = Cytotoxicity against human PBMC cells after 3 to 4 days; type: cell-based
[3] = tested on: Human immunodeficiency virus 1; test: Antiviral activity against R5 tropic HIV-1 Bal infected in human Raji cells expressing DC-SIGN gene assessed as inhibition of virus capture by Raji cells after 60 mins by ELISA; type: functional, organism-based; settings: Human immunodeficiency virus 1, Bal, 1 h
[4] = Antiviral activity against SIV mac251 infected in human Raji cells expressing DC-SIGN gene assessed as prevention of syncytium formation between persistently […]-infected Raji cells and uninfected human C8166 cells after 60 mins by ELISA; type: functional, cell-based, Simian immunodeficiency virus - mac; settings: Simian immunodeficiency virus, 251, Raji, 1 h
[5] = Binding affinity to HIV-1 HXB2 gp41 assessed as dissociation rate constant after 6 mins by SPR analysis in presence of 10 mM CaCl2; set-up: species or system Human immunodeficiency virus 1
[6] = tested on: Human immunodeficiency virus 1; test: Antiviral activity against compound pretreated HIV-1 3B isolate 42 harboring gp120 mutant infected in human CEM cells assessed as inhibition of virus-induced cytopathicity after 3 to 4 days by microscopic analysis; type: functional, organism-based; settings: Human immunodeficiency virus 1, 3B isolate 42, CCRF-CEM
Procedure, shortened: (§1)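 CEM or C8166 cells at 5 × 10^5/ml infected with HIV-1 at 100 CCID50 per ml, then mixed 1:1 with compound dilutions and held at 37°C for 3–4 days. Giant cells were counted microscopically at ×100 against untreated infected cultures. EC50 is the concentration cutting syncytium formation by 50%.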

PBMC [7] = test: Immunostimulatory activity against human PBMC assessed as IL1-beta production at 21 uM after 72 hrs; type: functional, cell-based
Procedure, shortened: (§2)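 Unstimulated PBMCs and PHA-blasts from three donors, in three independent experiments, cultured with test compound at 20 μg/ml (21 or 22 μM). Supernatants collected after 72 h. The cytokine profile was read on a Bio-Plex 27-plex human cytokine bead immunoassay, using beads coupled to cytokine-specific monoclonal antibodies and run per the kit instructions.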

PBMC [8] = test: Immunostimulatory activity against human PBMC assessed as IL-8 production at 21 uM after 72 hrs; type: functional, cell-based; procedure, shortened: as §2
PBMC [9] = test: Immunostimulatory activity against human PBMC assessed as IL-9 production at 21 uM after 72 hrs; type: functional, cell-based; procedure, shortened: as §2
PBMC [10] = test: Immunostimulatory activity against human PBMC assessed as FGF production at 21 uM after 72 hrs; type: functional, cell-based
Procedure, shortened: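 PBMCs and PHA blasts from three donors (three independent experiments) cultured with 21 μM compound; supernatants collected at 72 h; cytokines quantified with the Bio-Plex human 27-plex bead immunoassay.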

PBMC [11] = test: Immunostimulatory activity against human PBMC assessed as PDGF production at 21 uM after 72 hrs; type: functional, cell-based; procedure, shortened: as §2
PBMC [12] = test: Immunostimulatory activity against human PBMC assessed as RANTES production at 21 uM after 72 hrs; type: functional, cell-based; procedure, shortened: as §2
PBMC [13] = test: Immunostimulatory activity against human PBMC assessed as TNF-alpha production at 21 uM after 72 hrs; type: functional, cell-based; procedure, shortened: as §2
PBMC [14] = test: Immunostimulatory activity against human PBMC assessed as IL-2 production at 22 uM after 72 hrs; type: functional, cell-based; procedure, shortened: as §2
PBMC [15] = test: Immunostimulatory activity against human PBMC assessed as IL-8 production at 22 uM after 72 hrs; type: functional, cell-based; procedure, shortened: as §2
PBMC [16] = test: Immunostimulatory activity against human PBMC assessed as IL-15 production at 22 uM after 72 hrs; type: functional, cell-based; procedure, shortened: as §2
PBMC [17] = test: Immunostimulatory activity against human PBMC assessed as eotoxin production at 22 uM after 72 hrs; type: functional, cell-based
Procedure, shortened: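 In three independent experiments, PBMCs and PHA-blasts from three donors were cultured with compound for 72 h. Supernatants were analysed with a bead-based 27-plex human cytokine immunoassay covering interleukins, chemokines, growth factors, IFN-γ and TNF-α.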

PBMC [18] = test: Immunostimulatory activity against human PBMC assessed as GM-CSF production at 22 uM after 72 hrs; type: functional, cell-based
PBMC [19] = test: Immunostimulatory activity against human PBMC assessed as suppression of IL-2 production at 21 uM after 72 hrs; type: functional; procedure, shortened: as §2
PBMC [20] = test: Immunostimulatory activity against human PBMC assessed as suppression of IL-9 production at 21 uM after 72 hrs; type: functional; procedure, shortened: as §2
PBMC [21] = test: Immunostimulatory activity against human PBMC assessed as suppression of PDGF production at 21 uM after 72 hrs; type: functional; procedure, shortened: as §2
PBMC [22] = test: Immunostimulatory activity against human PBMC assessed as suppression of IL-15 production at 22 uM after 72 hrs; type: functional; procedure, shortened: as §2
[23] = tested on: Human immunodeficiency virus 1; test: Antiviral activity against R5 tropic HIV-1 clade G isolate BCF-DIOUM infected in human PBMC assessed as inhibition of viral replication […] by ELISA; type: functional, organism-based; settings: Human immunodeficiency virus 1, clade G isolate BCF-DIOUM
Procedure, shortened: (§3)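 PBMCs from healthy donors were stimulated with PHA (2 μg/ml) for 3 days, then seeded at 0.5 × 10^6 cells/well in RPMI 1640 with 10% FCS, IL-2 (25 U/ml) and compound. Virus was added at a final 250 pg p24/ml. Supernatant was taken at day 12 for p24 antigen ELISA.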

[24] = tested on: Human immunodeficiency virus 1; test: Antiviral activity against X4 tropic HIV-1 Bal infected in human PBMC assessed as inhibition of viral replication […] by ELISA; type: functional, organism-based; settings: Human immunodeficiency virus 1, Bal; procedure, shortened: as §3
[25] = tested on: Human immunodeficiency virus 1; test: Ratio of EC90 to EC50 for R5 tropic HIV-1 clade C isolate ETH2220 infected in human PBMC; type: functional
Procedure, shortened: (§4)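 PBMCs from healthy donors were PHA-stimulated (2 μg/ml, 3 days, 37°C), then seeded at 0.5 × 10^6 per well with compound dilutions in RPMI 1640 with 10% FCS and IL-2 (25 U/ml). Virus was added at 250 pg p24 or p27/ml final. On day 12, supernatant HIV-1 p24 or HIV-2 p27 was measured by ELISA, giving EC50 and EC90.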

[26] = tested on: Human immunodeficiency virus 1; test: Ratio of EC90 to EC50 for R5 tropic HIV-1 clade F isolate BZ163 infected in human PBMC; type: functional; procedure, shortened: as §4
[27] = tested on: Human immunodeficiency virus 1; test: Ratio of EC90 to EC50 for X4 tropic HIV-1 group O isolate BCF06 infected in human PBMC; type: functional; procedure, shortened: as §4
[28] = tested on: Human immunodeficiency virus 1; test: Antiviral activity against HIV-1 3B infected in human CEM cells assessed as inhibition of virus-induced cytopathicity after 3 to 4 days by microscopic analysis; type: functional, organism-based; settings: Human immunodeficiency virus 1, 3B, CCRF-CEM; procedure, shortened: as §1
[29] = tested on: Human immunodeficiency virus 1; test: Antiviral activity against HIV-1 3B infected in human MT4 cells assessed as inhibition of virus-induced cytopathicity after 7 days by trypan blue staining; type: functional, organism-based; settings: Human immunodeficiency virus 1, 3B, MT4, 168 h
[30] = tested on: Human immunodeficiency virus 1; test: Antiviral activity against X4 tropic HIV-1 clade D isolate UG270 infected in human PBMC assessed as inhibition of viral replication after 12 days by ELISA; settings: Human immunodeficiency virus 1, clade D isolate UG270, 12 days
[31] = tested on: Human immunodeficiency virus 1; test: Antiviral activity against R5 tropic HIV-1 clade C isolate ETH2220 infected in human PBMC assessed as inhibition of viral replication after 12 days by ELISA; settings: Human immunodeficiency virus 1, clade C isolate ETH2220, 12 days

Compound: CN[C@@H]1[C@H](O[C@@H]2OC[C@@H](O)[C@H](O)[C@H]2O)[C@@H](O)[C@H](O[C@H]2c3cc(C)c(C(=O)N[C@H](C)C(=O)O)c(O)c3-c3c(cc4c(c3O)C(=O)c3cc(OC)cc(O)c3C4=O)[C@@H]2O)O[C@@H]1C [PRADIMICIN A]
- CC50 [1]: > 50 µM
- CC50 [2]: > 50 µM
- IC50 [3]: 17 µM
- IC50 [4]: 16 µM
- Kd [5]: 2.91 ×10⁻² /s
- EC50 [6]: > 50 µM
- Activity (PBMC [7]): inactive
- Activity (PBMC [8]): inactive
- Activity (PBMC [9]): inactive
- Activity (PBMC [10]): inactive
- Activity (PBMC [11]): inactive
- Activity (PBMC [12]): inactive
- Activity (PBMC [13]): inactive
- Activity (PBMC [14]): inactive
- Activity (PBMC [15]): inactive
- Activity (PBMC [16]): inactive
- Activity (PBMC [17]): inactive
- Activity (PBMC [18]): inactive
- fold change (FC) (PBMC [19]): 4
- fold change (FC) (PBMC [20]): 2
- fold change (FC) (PBMC [21]): 2
- fold change (FC) (PBMC [22]): 2
- EC50 [23]: 6.7 µM
- EC50 [24]: 2.2 µM
- Ratio [25]: 2
- Ratio [26]: 2
- Ratio [27]: 2
- EC50 [28]: 5.9 µM
- EC50 [29]: 5.2 µM
- EC50 [30]: 3 µM
- EC50 [31]: 10 µM

Compound: CN[C@@H]1[C@H](O[C@@H]2O[C@H](CO)[C@@H](O)[C@H](OS(=O)(=O)O)[C@H]2O)[C@@H](O)[C@H](O[C@H]2c3cc(C)c(C(=O)N[C@H](C)C(=O)O)c(O)c3-c3c(cc4c(c3O)C(=O)c3cc(OC)cc(O)c3C4=O)[C@@H]2O)O[C@@H]1C [PRADIMICIN S]
- CC50 [1]: > 230 µM
- CC50 [2]: > 230 µM
- IC50 [3]: 21 µM
- IC50 [4]: 16 µM
- Kd [5]: 2.71 ×10⁻² /s
- EC50 [6]: > 50 µM
- Activity (PBMC [7]): inactive
- Activity (PBMC [8]): inactive
- Activity (PBMC [9]): inactive
- Activity (PBMC [10]): inactive
- Activity (PBMC [11]): inactive
- Activity (PBMC [12]): inactive
- Activity (PBMC [13]): inactive
- Activity (PBMC [14]): inactive
- Activity (PBMC [15]): inactive
- Activity (PBMC [16]): inactive
- Activity (PBMC [17]): inactive
- Activity (PBMC [18]): inactive
- fold change (FC) (PBMC [19]): 4
- fold change (FC) (PBMC [20]): 2
- fold change (FC) (PBMC [21]): 2
- fold change (FC) (PBMC [22]): 2
- EC50 [23]: 17 µM
- EC50 [24]: 5.3 µM
- Ratio [25]: 2
- Ratio [26]: 2
- Ratio [27]: 2
- EC50 [28]: 8.9 µM
- EC50 [29]: 5 µM
- EC50 [30]: 18 µM
- EC50 [31]: 17 µM
